Reference: ChEMBL document CHEMBL5674889, “Enhanced JunD/RSK3 signalling due to loss of BRD4/FOXD3/miR-548d-3p axis determines BET inhibition resistance” (2020)
Calls of active or inactive are those of the source.

How the values were obtained:
[1] = test system: BT-549; experiment: Antiproliferative activity in human BT-549 cells assessed as cell viability at 1 uM by CCK-8 assay; type: functional, cell-based
[2] = test system: MDA-MB-231; experiment: Effect on human MDA-MB-231 cells assessed as JunD protein expression by Western blot analysis; type: functional, cell-based
[3] = test system: BT-549; experiment: Effect on human BT-549 cells assessed as JunD protein expression by Western blot analysis; type: functional, cell-based
[4] = test system: BT-549; experiment: Effect on human BT-549 cells assessed as RPS6KA2 protein expression by Western blot analysis; type: functional, cell-based
[5] = test system: MDA-MB-231; experiment: Effect on human MDA-MB-231 cells assessed as RPS6KA2 protein expression by Western blot analysis; type: functional, cell-based
[6] = test system: BT-474; experiment: Antiproliferative activity in human BT-474 cells assessed as cell growth at 1 uM by CCK-8 assay; type: functional, cell-based
Outline: (§1)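 Cells grown in 10% FBS medium (DMEM for BT-474 and MDA-MB-231) and seeded at 3000 cells/well, adhering overnight. Exposed to 1 μM for 48 h, with DMSO as control. Growth read by CCK-8 as background-subtracted signal normalized to the DMSO control. Mean ± SD of triplicates.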

[7] = test system: MDA-MB-231; experiment: Antiproliferative activity in human MDA-MB-231 cells assessed as cell growth at 1 uM by CCK-8 assay; type: functional, cell-based; outline: as §1
[8] = test system: BT-549; experiment: Antiproliferative activity in human BT-549 cells assessed as reduced cell growth co-treated with GDC-0994 at 1 uM by CCK-8 assay; type: functional, cell-based
Outline: (§2)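 MDA-MB-231 (DMEM + 10% FBS) or BT549 (RPMI-1640 + 10% FBS) seeded at 3000 cells/well and left to adhere overnight. Treated 48 h with the kinase inhibitors alone, combined, or together with JQ1. Growth measured by CCK-8 and normalized to the DMSO-treated control after background subtraction. Triplicates, mean ± SD, one-way ANOVA against JQ1 alone.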

[9] = test system: MDA-MB-231; experiment: Antiproliferative activity in human MDA-MB-231 cells assessed as reduced cell growth co-treated with GDC-0994 at 1 uM by CCK-8 assay; type: functional, cell-based; outline: as §2
[10] = test system: MDA-MB-231; experiment: Effect on human MDA-MB-231 cells assessed as decrease in RSK3 protein expression in the presence of GDC-0994 at 1 uM by Western blot analysis; type: functional, cell-based
[11] = test system: MDA-MB-231; experiment: Effect on human MDA-MB-231 cells assessed as suppression of tumor sphere formation at 1 uM by Tumor sphere assay; type: functional, cell-based
[12] = test system: BT-549; experiment: Effect on human BT-549 cells assessed as suppression of tumor sphere formation at 1 uM by Tumor sphere assay; type: functional, cell-based
[13] = test system: MDA-MB-231; experiment: Antiproliferative activity in human BRD4-knockdown MDA-MB-231 cells assessed as cell growth at 1 uM by CCK-8 assay; type: functional, cell-based
Outline: (§3)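 Vector control or BRD4-knockdown cells, 3000/well, adhered overnight, then DMSO or osimertinib for 48 h; growth by CCK-8, normalized to DMSO-treated control. Triplicates, mean ± SD; one-way ANOVA, vehicle vs osimertinib in knockdown clones.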

[14] = test system: BT-549; experiment: Antiproliferative activity in human BRD4-knockdown BT-549 cells assessed as cell growth at 1 uM by CCK-8 assay; type: functional, cell-based; outline: as §3
[15] = test system: MDA-MB-231; experiment: Antiproliferative activity in human MDA-MB-231 cells assessed as reduction in size of tumor sphere at 1 uM by Tumor sphere assay; type: functional, cell-based
[16] = test system: BT-549; experiment: Antiproliferative activity in human BT-549 cells assessed as reduction in size of tumor sphere at 1 uM by Tumor sphere assay; type: functional, cell-based
[17] = test system: BT-549; experiment: Inhibition of cell migration in human BT-549 cells at 1 uM by transwell invasion assay; type: functional, cell-based
[18] = test system: MDA-MB-231; experiment: Inhibition of cell migration in human MDA-MB-231 cells at 1 uM by transwell invasion assay; type: functional, cell-based
Outline: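 Invasion assay: 1 × 10^5 cells seeded in Matrigel-coated upper Boyden chamber; lower chamber held serum-free medium with 100 nM LPA. After 24 or 48 h, invaded cells stained with crystal violet and counted.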

[19] = test system: MDA-MB-231; experiment: Induction of apoptosis in human MDA-MB-231 cells in the presence of osimertinib at 1 uM by flow cytometry analysis; type: functional, cell-based
Outline: (§4)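 Cells given JQ1 and/or osimertinib, then stained with Annexin V-FITC plus propidium iodide (10 min, room temperature, dark; 1 × 10^6 cells/ml in binding buffer after two PBS washes) and analysed by flow cytometry; one-way ANOVA.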

[20] = test system: BT-549; experiment: Induction of apoptosis in human BT-549 cells in the presence of osimertinib at 1 uM by flow cytometry analysis; type: functional, cell-based; outline: as §4
[21] = test system: MDA-MB-231; experiment: Induction of apoptosis in human MDA-MB-231 cells assessed as caspase-3 cleavage in the presence of osimertinib at 1 uM by Western blotting analysis; type: functional, cell-based
[22] = test system: MDA-MB-231; experiment: Antitumor activity against human MDA-MB-231 cells xenografted in BALB/c nude mouse model assessed as reduction of tumor size in the presence of osimertinib at 35 mg/kg/day, sc administered every 2 days for 30 days; type: functional, organism-based; conditions: time 30.0 day
Outline: (§5)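 MDA-MB-231 xenografts used 1 × 10^6 cells injected subcutaneously into female BALB/c nude mice (4–6 weeks). Animals were split into four groups (n = 7) at ~100 mm3: vehicle, osimertinib 10 mg/kg, 35 mg/kg agent, or the combination, each given every 2 days. Volume was measured by calliper as length × width²/2; tumours were weighed at end.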

[23] = test system: MDA-MB-231; experiment: Antitumor activity against human MDA-MB-231 cells xenografted in BALB/c nude mouse model assessed as reduction of tumor weight in the presence of osimertinib at 35 mg/kg/day, sc administered every 2 days for 30 days; type: functional, organism-based; conditions: time 30.0 day; outline: as §5
[24] = test system: MDA-MB-231; experiment: Antiproliferative activity in human MDA-MB-231 cells assessed as inhibited cell growth at 1 uM by CCK-8 assay; type: functional, cell-based
[25] = test system: MDA-MB-231; experiment: Antiproliferative activity in human MDA-MB-231 cells assessed as reduced cell growth co-treated with XMD8-92 at 1 uM by CCK-8 assay; type: functional, cell-based; outline: as §2
[26] = test system: BT-549; experiment: Antiproliferative activity in human BT-549 cells assessed as reduced cell growth co-treated with XMD8-92 at 1 uM by CCK-8 assay; type: functional, cell-based; outline: as §2
[27] = test system: MDA-MB-231; experiment: Effect on human MDA-MB-231 cells assessed as RSK3 protein expression in the presence of XMD8-92 at 1 uM by Western blot analysis; type: functional, cell-based
[28] = test system: MDA-MB-231; experiment: Effect on human MDA-MB-231 cells assessed as EGFR protein expression at 1 uM by Western blot analysis; type: functional, cell-based
[29] = test system: MDA-MB-231; experiment: Antiproliferative activity in human MDA-MB-231 cells assessed as reduction in cell growth at 1 uM by CCK-8 assay; type: functional, cell-based
[30] = test system: BT-549; experiment: Antiproliferative activity in human BT-549 cells assessed as reduction in cell growth at 1 uM by CCK-8 assay; type: functional, cell-based

COc1cc2c(cc1-c1c(C)noc1C)ncc1[nH]c(=O)n([C@H](C)c3ccccn3)c12
active: Activity [1] | Activity [2] | Activity [3] | Activity [4] | Activity [5]

Oc1c(F)cc(-c2cnccc2-c2ccc(N3CCOCC3)cc2)cc1F
active: Activity [6] | Activity [7]

CCOc1cc(N2CCC(O)CC2)ccc1Nc1ncc2c(n1)N(C)c1ccccc1C(=O)N2C
active: Activity [8] | Activity [9] | Activity [10]

C=CC(=O)Nc1cc(Nc2nccc(-c3cn(C)c4ccccc34)n2)c(OC)cc1N(C)CCN(C)C
active: Activity [11] | Activity [12] | Activity [13] | Activity [14] | Activity [1] | Activity [15] | Activity [16] | inhibition [17] | inhibition [18] | Activity [19] | Activity [20] | Activity [21] | Activity [22] | Activity [23] | Activity [24]

CN1CCN(c2ccc(-c3ccncc3-c3cc(F)c(O)c(F)c3)cc2)CC1
active: Activity [6] | Activity [7]

CCNC(=O)C[C@@H]1N=C(c2ccc(Cl)cc2)c2cc(OC)ccc2-n2c(C)nnc21
active: Activity [1] | Activity [2] | Activity [3] | Activity [4] | Activity [5]

Cn1nccc1Nc1nccc(-c2ccn([C@H](CO)c3ccc(Cl)c(F)c3)c(=O)c2)n1
active: Activity [25] | Activity [26] | Activity [27] | Activity [28]

C[S+]([O-])c1ccc(-c2nc(-c3ccc(F)cc3)c(-c3ccncc3)[nH]2)cc1 (stereo not drawn)
active: Activity [29] | Activity [30]
